Laboratory results as given in ChEMBL document CHEMBL2176997, “Salicylanilide inhibitors of Toxoplasma gondii” (J Med Chem, 2012).
Values after ≈ are worked out from the molar mass of the structure shown. Active and inactive are the calls of the source. No cut-off for these calls is given here.

The molecules below were run on Toxoplasma gondii (assay: Antiapicomplexan activity against Toxoplasma gondii THdhxgTRP tachyzoites harboring insertional mutation assessed as growth inhibition after 6 weeks). Settings: not given.
Format: functional, organism-based

Compound | growth inhibition (GI)
O=c1[nH]c(=O)c2nc[nH]c2[nH]1 | Active
O=C(Nc1cc(C(F)(F)F)cc(C(F)(F)F)c1)c1cc(Cl)ccc1O [IMD-0354] | Active
O=C(Oc1ccc(Cl)cc1C(=O)Nc1ccc([N+](=O)[O-])cc1Cl)c1ccccc1 | Active
COc1c(C)c2c(c(O)c1C/C=C(\C)CCC(=O)O)C(=O)OC2 | Active
CN(CC(=O)NN)C(=O)Oc1ccc(Cl)cc1C(=O)Nc1cc(C(F)(F)F)cc(C(F)(F)F)c1.Cl | Active

Each molecule was assayed on Mus musculus (assay: Toxicity in HLA B07 transgenic mouse assessed as survival at 25 to 100 mg/kg, po administered for 9 days measured after day 10). Settings: in vivo, 216 h.
Format: organism-based
Set-up: dose 25-100 mg/kg, route oral

Compound | Activity
CN(CC(=O)NN)C(=O)Oc1ccc(Cl)cc1C(=O)Nc1ccc([N+](=O)[O-])cc1Cl.Cl | Non-toxic
CN(CC(=O)NN)C(=O)Oc1ccc(Cl)cc1C(=O)Nc1cc(C(F)(F)F)cc(C(F)(F)F)c1.Cl | Non-toxic

These molecules were tested on Plasmodium falciparum (assay: Antiapicomplexan activity against chloroquine-sensitive Plasmodium falciparum D6 assessed as growth inhibition after 72 hrs by MSF assay). Settings: D6, 72 h.
Format: functional, organism-based
Summary of the method: (§1)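 P. falciparum D6 or TM91-C235, late-ring/early-trophozoite stage, cultured at 0.3% parasitemia and 2% hematocrit on predosed plates. Twelve two-fold dilutions spanned 0.5–10000 ng/ml final, in quadruplicate, with chloroquine control. Incubation 72 h at 37°C under 5% CO2/5% O2/90% N2. Lysis buffer with SYBR Green I (10x final) was added, then 24 h dark at room temperature. IC50 from fluorescence by sigmoidal variable-slope regression.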

Compound | IC50 [nM]
O=C(Nc1cc(C(F)(F)F)cc(C(F)(F)F)c1)c1cc(Cl)ccc1O [IMD-0354] | 1400
O=C(Oc1ccc(Cl)cc1C(=O)Nc1ccc([N+](=O)[O-])cc1Cl)c1ccccc1 | 770

These molecules were tested on Toxoplasma gondii (assay: Parasitocidal activity against Toxoplasma gondii RH tachyzoites expressing yellow fluorescent protein infected in HFF cells at 1 uM administered for 4 days followed by compound refreshment on day 4 and compound wash out on day 10 measured after 11 to 25 days). Settings: not given.
Format: functional, organism-based
Summary of the method: (§2)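 RH-YFP tachyzoites in HFF cells given compound at 1 μM under one of four regimens: 4 days then removal; 10 days then removal; refreshed at day 4 and removed at day 10; or maintained throughout. Parasite growth was followed as YFP fluorescence over time.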

Compound | Activity
O=C(Nc1cc(C(F)(F)F)cc(C(F)(F)F)c1)c1cc(Cl)ccc1O [IMD-0354] | Active
O=C(Oc1ccc(Cl)cc1C(=O)Nc1ccc([N+](=O)[O-])cc1Cl)c1ccccc1 | Active
CN(CC(=O)NN)C(=O)Oc1ccc(Cl)cc1C(=O)Nc1ccc([N+](=O)[O-])cc1Cl.Cl | Active

What follows are molecules tested on Toxoplasma gondii (assay: Parasitocidal activity against Toxoplasma gondii RH tachyzoites expressing yellow fluorescent protein infected in HFF cells at 1 uM administered for 4 days followed by compound wash out measured after 11 to 25 days). Settings: not given.
Format: functional, organism-based
Summary of the method: as §2

Compound | Activity
O=C(Nc1cc(C(F)(F)F)cc(C(F)(F)F)c1)c1cc(Cl)ccc1O [IMD-0354] | Active
O=C(Oc1ccc(Cl)cc1C(=O)Nc1ccc([N+](=O)[O-])cc1Cl)c1ccccc1 | Active

The molecules below were run on HFF (assay: Cytotoxicity against HFF cells assessed as survival by WST1 assay). Settings: human.
Format: cell-based
Summary of the method: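 Confluent HFF cells were treated with compounds at the concentrations used in the challenge assays. On the final day WST-1 reagent was added, followed by 1 h incubation in the dark at 37°C and absorbance reading at 420 nm.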

Compound | Activity [nM]
O=C(Nc1cc(C(F)(F)F)cc(C(F)(F)F)c1)c1cc(Cl)ccc1O [IMD-0354] | > 1000
O=C(Oc1ccc(Cl)cc1C(=O)Nc1ccc([N+](=O)[O-])cc1Cl)c1ccccc1 | > 1000
CN(CC(=O)NN)C(=O)Oc1ccc(Cl)cc1C(=O)Nc1ccc([N+](=O)[O-])cc1Cl.Cl | > 1000
CN(CC(=O)NN)C(=O)Oc1ccc(Cl)cc1C(=O)Nc1cc(C(F)(F)F)cc(C(F)(F)F)c1.Cl | > 1000

The molecules below were run on Toxoplasma gondii (assay: Parasitocidal activity against Toxoplasma gondii RH tachyzoites expressing yellow fluorescent protein infected in HFF cells assessed as parasite growth inhibition at 1 uM administered for 25 days followed by compound wash out). Settings: not given.
Format: functional, organism-based
Summary of the method: as §2

Compound | Activity
O=C(Nc1cc(C(F)(F)F)cc(C(F)(F)F)c1)c1cc(Cl)ccc1O [IMD-0354] | Active
O=C(Oc1ccc(Cl)cc1C(=O)Nc1ccc([N+](=O)[O-])cc1Cl)c1ccccc1 | Active

The molecules below were run on Toxoplasma gondii (assay: Antiapicomplexan activity against Toxoplasma gondii RH tachyzoites infected in HFF cells assessed as [3H]-uracil incorporation after 24 hrs by scintillation luminescence counter). Settings: not given.
Format: functional
Summary of the method: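 Confluent HFF monolayers in IMDM-C (10% FBS) infected with 3,500 needle-released tachyzoites per well. Compounds from 10 mM DMSO stocks, diluted in medium (final DMSO ≤0.1%), were added 1 h after infection, with 0.1% DMSO as vehicle control. [3H]-uracil (25 µL of 0.1 mCi/mL) was added 24 h before harvest onto glass-fibre filters and counted by scintillation. Cultures were kept at 33°C or 37°C, 5% CO2.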

Compound | MIC50 [µM] | MIC90 [µM]
C#Cc1cc(NC(=O)c2cc(Cl)ccc2O)ccc1F | > 1 | > 1
O=C(Nc1cccc(Cl)c1)c1cc(I)cc(I)c1O | > 1 | > 1
CCOc1cccc(NC(=O)c2cc(Cl)ccc2O)c1 | > 1 | > 1
O=C(Nc1cccc(OC(C(F)(F)F)C(F)(F)F)c1)c1cc(Cl)ccc1O | > 1 | > 1
O=C(Nc1cccc(Oc2ccccc2)c1)c1cc(Cl)ccc1O | > 1 | > 1
O=C(Nc1cc(C(F)(F)F)cc(C(F)(F)F)c1)c1cc(Cl)ccc1O [IMD-0354] | 0.016 (≈ 0.00614 µg/mL) | 0.125 (≈ 0.048 µg/mL)
O=C(Oc1ccc(Cl)cc1C(=O)Nc1ccc([N+](=O)[O-])cc1Cl)c1ccccc1 | 0.061 (≈ 0.0263 µg/mL) | 0.125 (≈ 0.0539 µg/mL)
Nc1ccc(NC(=O)c2cc(Cl)ccc2O)c(Cl)c1 | > 1 | > 1
Cc1ccc(O)c(C(=O)Nc2ccc([N+](=O)[O-])cc2Cl)c1 | 0.25 (≈ 0.0767 µg/mL) | 0.25 (≈ 0.0767 µg/mL)
O=C(Nc1ccc([N+](=O)[O-])cc1Cl)c1cc(Cl)ccc1O [NICLOSAMIDE] | 0.2 (≈ 0.0654 µg/mL) | 0.2 (≈ 0.0654 µg/mL)
C=Cc1cccc(NC(=O)c2cc(Cl)ccc2O)c1 | 0.25 (≈ 0.0684 µg/mL) | 0.75 (≈ 0.205 µg/mL)
O=C(Nc1cc(F)cc(F)c1)c1cc(Cl)ccc1O | > 1 | > 1
CN(CC(=O)NN)C(=O)Oc1ccc(Cl)cc1C(=O)Nc1ccc([N+](=O)[O-])cc1Cl.Cl | 0.016 | 0.125
N#Cc1cccc(NC(=O)c2cc(Cl)ccc2O)c1 | > 1 | > 1
CN(CC(=O)NN)C(=O)Oc1ccc(Cl)cc1C(=O)Nc1cc(C(F)(F)F)cc(C(F)(F)F)c1.Cl | 0.125 | 0.125
COc1ccc(C)c(NC(=O)c2cc(Cl)ccc2O)c1 | > 1 | > 1
N#Cc1ccc(Cl)c(NC(=O)c2cc(Cl)ccc2O)c1 | 0.5 (≈ 0.154 µg/mL) | 0.75 (≈ 0.23 µg/mL)
O=C(Nc1cccc(Br)c1)c1cc(Cl)ccc1O | 0.5 (≈ 0.163 µg/mL) | 0.75 (≈ 0.245 µg/mL)
O=C(Nc1ccc([N+](=O)[O-])cc1Cl)c1cc(Cl)ccc1OC(=O)N1CCOCC1 | > 1 | > 1

Compound | MIC50 [µM] | MIC90 [µM]
O=C(Nc1ccc(Cl)cc1F)c1cc(Cl)ccc1O | > 1 | 0.5 (≈ 0.15 µg/mL)
COC(=O)[C@@H]1CCCN1C(=O)Oc1ccc(Cl)cc1C(=O)Nc1ccc([N+](=O)[O-])cc1Cl | > 1 | > 1
COc1ccc(F)cc1C(=O)Nc1ccc([N+](=O)[O-])cc1F | > 1 | > 1
COc1ccc(NC(=O)c2cc(Cl)ccc2O)cc1OC | > 1 | > 1
O=C(Nc1cccc(Cc2ccccc2)c1)c1cc(Cl)ccc1O | 0.75 (≈ 0.253 µg/mL) | 0.75 (≈ 0.253 µg/mL)
CCc1cccc(NC(=O)c2cc(Cl)ccc2O)c1 | 0.25 (≈ 0.0689 µg/mL) | 0.5 (≈ 0.138 µg/mL)
CC(C)Oc1cccc(NC(=O)c2cc(Cl)ccc2O)c1 | > 1 | > 1
O=C(Nc1cc(Cl)cc(Cl)c1)c1cc(Cl)ccc1O | 0.25 (≈ 0.0791 µg/mL) | 0.25 (≈ 0.0791 µg/mL)
O=C(Nc1cccc(F)c1)c1cc(Cl)ccc1O | 0.5 (≈ 0.133 µg/mL) | 0.75 (≈ 0.199 µg/mL)
O=C(Nc1cccc(C(F)(F)F)c1)c1cc(Cl)ccc1O | 0.25 (≈ 0.0789 µg/mL) | 0.25 (≈ 0.0789 µg/mL)
O=C(Nc1ccc([N+](=O)[O-])cc1Cl)c1ccccc1O | > 1 | > 1
Cc1cccc(NC(=O)c2cc(Cl)ccc2O)c1 | > 1 | > 1
C#Cc1cccc(NC(=O)c2cc(Cl)ccc2O)c1 | > 1 | > 1
CCOc1cccc(NC(=O)c2cc(F)ccc2O)c1 | > 1 | > 1
Cc1cc(C)cc(NC(=O)c2cc(Cl)ccc2O)c1 | > 1 | > 1
CN1CCN(C(=O)Oc2ccc(Cl)cc2C(=O)Nc2ccc([N+](=O)[O-])cc2Cl)CC1 | 0.5 (≈ 0.227 µg/mL) | 0.75 (≈ 0.34 µg/mL)
COc1ccc(F)cc1C(=O)Nc1ccc([N+](=O)[O-])cc1Cl | > 1 | > 1
O=C(Nc1ccc2c(c1)OCCO2)c1cc(Cl)ccc1O | > 1 | > 1
COc1ccc(NC(=O)c2cc(Cl)ccc2O)c(OC)c1OC | > 1 | > 1

What follows are molecules tested on Toxoplasma gondii (assay: Antiapicomplexan activity against Toxoplasma gondii RH tachyzoites expressing yellow fluorescent protein infected in HFF cells after 72 hrs by fluorescence assay). Settings: not given.
Format: functional, organism-based
Summary of the method: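 Confluent HFF monolayers in IMDM-C (10% FBS) infected with 3,500 RH-YFP tachyzoites per well. Compounds were added 1 h later from 10 mM DMSO stocks, final DMSO ≤0.1%. Pyrimethamine/sulfadiazine and 0.1% DMSO served as controls. After 72 h YFP fluorescence was read (ex 514, em 540 nm, bottom optics), giving MIC50/MIC90 ranges. Plates held at 33°C or 37°C, 5% CO2.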

Compound | IC50 [nM] | IC90 [nM]
O=C(Nc1cc(C(F)(F)F)cc(C(F)(F)F)c1)c1cc(Cl)ccc1O [IMD-0354] | 16 | 125
O=C(Oc1ccc(Cl)cc1C(=O)Nc1ccc([N+](=O)[O-])cc1Cl)c1ccccc1 | 61 | 125
CN(CC(=O)NN)C(=O)Oc1ccc(Cl)cc1C(=O)Nc1ccc([N+](=O)[O-])cc1Cl.Cl | 16 | 125
CN(CC(=O)NN)C(=O)Oc1ccc(Cl)cc1C(=O)Nc1cc(C(F)(F)F)cc(C(F)(F)F)c1.Cl | 125 | 125

Each molecule was assayed on Toxoplasma gondii (assay: Antiapicomplexan activity against Toxoplasma gondii ME49 oocysts infected in HLA B07 transgenic mouse assessed as increase in survival at 25 to 100 mg/kg, po). Settings: not given.
Format: functional, organism-based
Summary of the method: (§3)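 Female B7 mice (~25 g), 5 per group, given 100 ME49 or TgGoatUS4 oocysts by oral gavage, plus 100 mg/kg (2.5 mg/mL) or 25 mg/kg ([…]) of test compound as 1.0 mL oral-gavage suspension. Vehicle DMSO 1.0%/PEG 400 5.0%/0.5% CMC 94.0%. Infected untreated and drug-only groups included. Mice observed daily and day of death recorded. Impression smears examined for tachyzoites.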

Compound | Activity
CN(CC(=O)NN)C(=O)Oc1ccc(Cl)cc1C(=O)Nc1ccc([N+](=O)[O-])cc1Cl.Cl | Active

The molecules below were run on Toxoplasma gondii (assay: Antiapicomplexan activity against Toxoplasma gondii TgGoatUS4 oocysts infected in HLA B07 transgenic mouse assessed as increase in survival at 25 to 100 mg/kg, po). Settings: not given.
Format: functional, organism-based
Summary of the method: as §3

Compound | Activity
CN(CC(=O)NN)C(=O)Oc1ccc(Cl)cc1C(=O)Nc1cc(C(F)(F)F)cc(C(F)(F)F)c1.Cl | Active

The molecules below were run on Plasmodium falciparum (assay: Antiapicomplexan activity against chloroquine-resistant Plasmodium falciparum TM91-C235 assessed as growth inhibition after 72 hrs by MSF assay). Settings: TM91-C235, 72 h.
Format: functional, organism-based
Summary of the method: as §1

Compound | IC50 [nM]
O=C(Nc1cc(C(F)(F)F)cc(C(F)(F)F)c1)c1cc(Cl)ccc1O [IMD-0354] | 1300
O=C(Oc1ccc(Cl)cc1C(=O)Nc1ccc([N+](=O)[O-])cc1Cl)c1ccccc1 | 690
CN(CC(=O)NN)C(=O)Oc1ccc(Cl)cc1C(=O)Nc1ccc([N+](=O)[O-])cc1Cl.Cl | 2700

Each molecule was assayed on Toxoplasma gondii (assay: Parasitocidal activity against Toxoplasma gondii RH tachyzoites expressing yellow fluorescent protein infected in HFF cells at 1 uM administered for 10 days followed by compound wash out measured after 11 to 25 days). Settings: not given.
Format: functional, organism-based
Summary of the method: as §2

Compound | Activity
O=C(Nc1cc(C(F)(F)F)cc(C(F)(F)F)c1)c1cc(Cl)ccc1O [IMD-0354] | Active
O=C(Oc1ccc(Cl)cc1C(=O)Nc1ccc([N+](=O)[O-])cc1Cl)c1ccccc1 | Active
CN(CC(=O)NN)C(=O)Oc1ccc(Cl)cc1C(=O)Nc1ccc([N+](=O)[O-])cc1Cl.Cl | Active
